Most compounds without a hit are left out; they make up all but 9.4% or so of the library.
CSC inhib – cancer stem cell inhibition | 300,000 tested, 1.1% active | inhibition, % at 7.5 µM | cancer stem cell-like cells viability, luminescence; in the data active = inhibition above about 75%; tested in HMLE shEcad cells
SKKanGAS inh – blocks kanamycin growth of S. pyogenes SKKanGAS strain; BacTiter-Glo, 6 h; inhibition, % at 7.5 µM; 300,000 tested, 1.3% active;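 active = mean replicate score, as percent of positive control median, at least 50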;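 also: strain carries kanamycin resistance gene driven by streptokinase promoter and grows in 40 µg/ml kanamycin; loss of luminescence reflects streptokinase promoter inhibition or plain growth inhibition; 0% = median of DMSO wells and 100% = positive control at its reference dose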
T cruzi repl – blocks replication of Trypanosoma cruzi; 300,000 tested, 1.4% active; AID 1885; T. cruzi beta-gal in NIH3T3, luminescence, 90 h; inhibition, % (test concentration not listed);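 active = mean inhibition across valid replicates above about 55%, limit read from the data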;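 also: signal also drops with host cell toxicity which is not excluded here; 0% = plate median of DMSO wells and 100% = zero luminescence signal; higher percent means less beta-gal luminescence so fewer parasites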
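Test system: β-gal T. cruzi (Tulahuen C4) inside NIH/3T3 cells / Quantity: 5,000 cells/well / Measured by: luminescence from GalScreen with 0.05% NP40, read after 60 min / Medium: DMEM plus 2% FBS / Measure: parasite load inhibition, % / Reagent: Tulahuen C4 trypomastigotes, 5000/well / Schedule: co-culture of at least 90 h after 3 h attachment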
Lmaj promast – inhibitors of Leishmania major promastigote growth. Leishmania major promastigotes, resazurin fluorescence viability. inhibition, % at 10 µM. 200,000 tested, 9% active; in the data active = inhibition above about 50%;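 also: promastigotes grown with compound for 44 hours at 28 °C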
Mdm2-MdmX inh – disrupts the human Mdm2-MdmX interaction; inhibition, % at 8 µM; AID 485346; O15151+Q00987; 330,000 tested, 3% active; SaOS-2 split-luciferase Mdm2/MdmX complementation, luminescence;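 active = inhibition of at least 50% at 8 µM in the primary screen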
Target sequence (O15151 whole entry, looked up): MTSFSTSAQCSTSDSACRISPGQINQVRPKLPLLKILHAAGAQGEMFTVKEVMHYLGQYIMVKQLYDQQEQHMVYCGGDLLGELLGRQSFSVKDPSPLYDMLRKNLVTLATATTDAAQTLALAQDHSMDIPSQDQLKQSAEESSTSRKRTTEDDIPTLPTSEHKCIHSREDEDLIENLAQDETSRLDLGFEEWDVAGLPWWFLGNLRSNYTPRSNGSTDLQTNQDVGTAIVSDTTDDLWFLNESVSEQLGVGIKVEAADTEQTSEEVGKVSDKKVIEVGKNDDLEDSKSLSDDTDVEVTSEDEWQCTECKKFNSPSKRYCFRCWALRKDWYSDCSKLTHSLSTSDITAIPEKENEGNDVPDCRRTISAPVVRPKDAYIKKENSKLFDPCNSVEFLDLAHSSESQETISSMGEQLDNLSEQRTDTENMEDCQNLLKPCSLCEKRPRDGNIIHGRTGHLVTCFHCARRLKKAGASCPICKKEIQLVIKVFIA
Target sequence (Q00987 whole entry, looked up): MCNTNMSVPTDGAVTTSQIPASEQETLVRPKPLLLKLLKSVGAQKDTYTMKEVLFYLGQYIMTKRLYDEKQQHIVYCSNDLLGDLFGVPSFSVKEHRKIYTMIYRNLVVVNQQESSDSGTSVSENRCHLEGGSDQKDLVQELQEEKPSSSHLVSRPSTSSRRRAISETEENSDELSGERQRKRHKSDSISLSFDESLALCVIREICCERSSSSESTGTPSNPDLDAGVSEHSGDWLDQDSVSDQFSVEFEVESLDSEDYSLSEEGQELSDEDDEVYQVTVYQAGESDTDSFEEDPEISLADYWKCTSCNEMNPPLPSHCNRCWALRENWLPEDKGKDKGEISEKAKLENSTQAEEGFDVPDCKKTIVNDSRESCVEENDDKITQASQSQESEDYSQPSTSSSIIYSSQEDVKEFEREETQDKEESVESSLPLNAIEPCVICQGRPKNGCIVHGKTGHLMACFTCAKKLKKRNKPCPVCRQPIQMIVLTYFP
Beta apoptosis – blocks beta cell apoptosis; INS-1E cytokine-induced death, ATP luminescence, 48 h; percent of positive-control rescue, neutral wells zero; protection from apoptosis, % (no concentration beside the values); 300,000 tested, 0.8% active;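 active = Every replicate reaches about 75%, or at least half do and their mean reaches it too, limit read from the data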;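 also: 0% = cytokine-treated negative control wells and 100% = positive control rescue; higher means more ATP so stronger rescue from cytokine killing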
Mdm2-MdmX conf – human Mdm2/MdmX binding inhibition, confirmed | shares compounds with Mdm2-MdmX inh | luminescent assay | inhibition, % at 8 µM | 10,000 tested, 55% active | AID 489028; in the data active = inhibition above about 40%
Full FLuc ctr – counter-screen for Mdm2/MdmX inhibitors: full-length luciferase; shares compounds with Mdm2-MdmX inh; SaOS-2 full-length luciferase counterscreen, luminescence; inhibition, % at 8 µM; 6,200 tested, 77% active; AID 504607;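 active = mean inhibition at 8 µM reaching about 37%, which flags the compound as non-specific, limit read from the data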;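 also: p53-null SaOS-2 cells with luciferase driven by a doxycycline-inducible promoter; compound on cells about two nights before reading with doxycycline added after day one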
Starred values were filed as active, the others as inactive; . = no result given.

SMILES	CSC inhib	SKKanGAS inh	T cruzi repl	Lmaj promast	Mdm2-MdmX inh	Beta apoptosis	Mdm2-MdmX conf	others
O=C(CSc1nc2ccccc2s1)N1CCCCC1	-4.3	2.2	6.2	3.1	-63.9	2.3	.
O=c1c2ccccc2cnn1CCOc1cccc(Br)c1	-2.4	-7.8	2.9	.	-36.6	1.6	.
CC1=C(C(=O)OCc2ccc3c(c2)OCO3)C(c2ccc(O)c([N+](=O)[O-])c2)NC(=O)N1 (stereo not given)	.	12.2	3.4	-3.2	51.3*	-6.9	35.4
CCOC(=O)CSC1=NN2CCS(=O)(=O)N=C2S1	-19.7	-0.2	-9.6	-11.2	2.5	-3.1	.
Cc1ccc(S(=O)(=O)N(C)c2ccc(C(=O)N3CCc4ccccc4C3)cc2)cc1	.	15.2	25.2	-0.1	17.3	-5.4	.
Cn1cccc1/C=N\NC(=O)c1cncc(Br)c1	-12.2	20.1	-6.0	.	-1.7	-4.5	.
Cn1cnc(S(=O)(=O)N2CCN(c3ccc(Cl)cc3)CC2)c1	-2.9	24.3	6.7	.	-11.8	-7.8	.
COc1ccc(CNC(=O)c2cc(-c3cc(C)cc(C)c3O)n[nH]2)cc1	58.0	6.8	12.3	.	-4.4	-4.8	.
COc1ccc2c(c1)N(C)/C(=C/c1cccc[n+]1C)S2	37.1	25.1	56.0*	.	71.8*	104.8*	35.2	Full FLuc ctr=64.1*
CCN(c1ccccc1)S(=O)(=O)c1ccc(C(=O)N(CCCN(C)C)c2nc3cc4c(cc3s2)OCO4)cc1	5.2	2.5	23.9	.	65.0*	-12.7	48.7*	Full FLuc ctr=47.6*
O=C(c1ccc2c(=O)n3c(nc2c1)CCCCC3)N1CCN(C(c2ccccc2)c2ccccc2)CC1	54.0	20.6	32.9	39.7	63.1*	8.5	22.4
CCN(C[C@H]1N[C@@](Cc2ccccc2)(C(=O)OC)[C@H]2C(=O)N(Cc3ccccc3)C(=O)[C@@H]12)S(=O)(=O)c1ccc(C(C)(C)C)cc1	5.0	.	.	.	19.6	10.9	.
O=C(Nc1c(C(=O)N2CCOCC2)cnn1-c1ccccc1)c1cccc(F)c1	-1.0	-2.9	-13.8	.	13.0	-5.0	.
COc1ccc(-c2cc(C(=O)Nc3ccc(Cl)cc3Cl)c3ccccc3n2)cc1OC	-22.2	13.6	7.3	12.5	-19.6	46.7	.
CC(C)C(=O)N1N=C(c2ccc(NS(C)(=O)=O)cc2)CC1c1cccs1 (stereo not given)	-7.5	-4.4	11.3	-2.3	17.9	-9.2	.
CC(=O)Nc1nc(-c2ccc(Cl)cc2)nc(C)c1C(C)=O	-0.6	0.4	-8.4	5.3	-6.1	-4.0	.
COc1cccc(/C=C2/SC(=S)N(CC(=O)NNC(=O)c3ccccc3OC)C2=O)c1	8.2	7.7	-4.9	.	10.9	2.2	.
COc1ccc(-c2ccc(C#N)c(OC(=O)c3c(Cl)cccc3Cl)n2)cc1	46.5	0.1	-6.9	6.7	63.7*	-1.1	27.9
CN(C)CCCN(C(=O)COc1ccccc1)c1nc2cc3c(cc2s1)OCO3	-3.8	2.0	38.6	.	-10.2	-6.8	.
N#CCSc1nc2ccccc2c2nc3ccccc3n12	85.1*	36.2	-8.8	8.0	86.8*	102.9*	62.6*	Full FLuc ctr=87.2*
O=C(c1ccc2c(c1)N(Cc1cccc(Cl)c1)C(=O)c1ccccc1S2(=O)=O)N1CCN(c2ccccn2)CC1	28.3	2.9	43.5	97.5*	64.7*	15.0	20.2
COc1ccc(/C=C/c2nc(N)nc(-c3ccccc3O)n2)cc1OC	42.2	44.3	66.9*	92.5*	61.5*	16.6	44.4*	Full FLuc ctr=83.7*
C=CCNC(=O)NC(=O)CSc1nnc(C(F)(F)F)n1C	-11.6	4.8	-10.7	1.1	13.2	-0.8	.
COc1ccc(NS(=O)(=O)c2cccc(NC(=O)COc3ccc(OC)cc3)c2)cc1	8.5	4.1	-11.3	.	27.9	-0.4	.
CC(=O)Nc1ccc(C(=O)Nc2ccc(S(=O)(=O)N3CCCCC3)cc2)cc1	-3.7	-0.9	-0.2	.	19.7	1.2	.
SMILES	CSC inhib	SKKanGAS inh	T cruzi repl	Lmaj promast	Mdm2-MdmX inh	Beta apoptosis	Mdm2-MdmX conf	others
CCOC(=O)c1[nH]c(C)c(C(=O)OCC(=O)NC(C)c2ccc(F)cc2)c1C (stereo not given)	.	.	.	.	35.5	9.6	.
CC(=C/C(=O)O)/C=C/c1ccc([N+](=O)[O-])cc1	5.7	.	.	4.2	.	-4.1	.
COc1ccc(OC)c(NC(=O)c2cc3c(Cl)nc4ccccc4c3s2)c1	-1.7	4.4	-4.0	71.8*	52.8*	7.6	19.8
Oc1ccc(Br)cc1-c1ccnn1-c1ccccc1	68.8	-1.6	-5.5	.	64.0*	5.3	57.2*	Full FLuc ctr=50.3*
CCN1/C(=C/c2cccc[n+]2C)Sc2ccc(OC)cc21	34.2	2.3	70.3*	.	74.1*	105.2*	48.1*	Full FLuc ctr=78.0*
O=C(Nc1cccc(-c2ccc(N3CCCCC3)nn2)c1)C(F)(F)F	32.4	-3.7	1.7	.	60.3*	24.4	44.9*	Full FLuc ctr=74.4*
CCN1CCN(c2ccc(NC(=O)CCc3c(C)nc4c(-c5ccccc5)c(C)nn4c3C)cc2)CC1	54.4	11.8	15.3	100.3*	88.7*	.	43.6*	Full FLuc ctr=66.4*
CCCCC(=O)Nc1ccc(C(=O)NNC(=O)c2ccc(C)c(Br)c2)cc1	.	1.8	-2.6	-1.2	65.1*	2.4	30.9	Full FLuc ctr=43.4*
COC(=O)NNC(=O)c1ccc(Cl)cc1Cl	-8.2	-5.7	-18.4	-5.7	-28.8	2.1	.
CCOC(=O)C1=C(C)NC(SC)=C(C#N)C1CC(C)C (stereo not given)	65.9	-1.3	.	.	54.9*	3.4	62.5*	Full FLuc ctr=66.0*
O=C(NCc1ccccc1Cl)c1cccc2c1C(=O)c1ccc(-c3ccc(OC(F)(F)F)cc3)cc1S2(=O)=O	64.8	.	.	.	67.7*	16.4	6.4
COc1cc(/C=N/Nc2nc(Nc3ccccc3)nc(N3CCCCC3)n2)ccc1OCC(=O)O	28.0	44.4	25.7	-11.3	15.2	16.3	.
CC1=NN(C(N)=S)C(=O)C1N=Nc1ccc(S(N)(=O)=O)cc1 (stereo not given)	-17.3	0.3	-6.4	.	5.2	0.9	.
CC1CCCC(C)N1C(=O)CSc1nnc(COc2ccc(F)cc2)o1 (stereo not given)	-0.3	-1.0	21.1	.	2.9	3.6	.
CCc1ccc(C(=O)COC(=O)c2cncc(Br)c2)cc1	-10.8	-5.3	0.5	-7.0	16.1	-11.1	.
COC(=O)C1=C(C)N(Cc2ccccc2)C(=NCCc2c[nH]c3ccccc23)N[C@H]1c1ccccc1	30.0	.	.	.	55.4*	24.3	14.6
COc1ccc(NS(=O)(=O)c2cc(NC(=O)c3ccncc3)ccc2N2CCOCC2)cc1	-23.5	-15.4	7.9	1.3	5.9	-3.4	.
CC1=NN(C(N)=S)C(=O)C1N=Nc1ccccc1C (stereo not given)	4.6	1.9	38.5	8.2	-8.9	32.1	.
Cc1ccc(C(=O)NCC(=O)N/N=C/c2cccs2)cc1[N+](=O)[O-]	.	2.1	6.6	9.7	18.7	-0.9	.
